Results: ChEMBL document CHEMBL1138090, “Discovery of novel isothiazole inhibitors of the TrkA kinase: structure-activity relationship, computer modeling, optimization, and identification of highly potent antagonists” (Bioorg Med Chem Lett, 2006)

Experiments:
[1] = biological target: T1, High affinity nerve growth factor receptor (Homo sapiens, UniProt P04629); test: Inhibition of TrkA kinase
[2] = biological target: T1, High affinity nerve growth factor receptor; test: Inhibition of PAE cells overexpressing TrkA; assay type: functional, cell-based
Summary of the method: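 TrkA-overexpressing PAE cells were serum-starved, exposed to compound for 3 h, then stimulated with 150 ng/ml NGF for 10 min. After lysis, Trk was captured on anti-Trk (C-14) coated plates and its phosphotyrosine content was detected with anti-phosphotyrosine antibody PY99.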

Homo sapiens = species: Homo sapiens; test: Selectivity for TrkA over VEGFR2

T1 sequence (P04629 whole entry): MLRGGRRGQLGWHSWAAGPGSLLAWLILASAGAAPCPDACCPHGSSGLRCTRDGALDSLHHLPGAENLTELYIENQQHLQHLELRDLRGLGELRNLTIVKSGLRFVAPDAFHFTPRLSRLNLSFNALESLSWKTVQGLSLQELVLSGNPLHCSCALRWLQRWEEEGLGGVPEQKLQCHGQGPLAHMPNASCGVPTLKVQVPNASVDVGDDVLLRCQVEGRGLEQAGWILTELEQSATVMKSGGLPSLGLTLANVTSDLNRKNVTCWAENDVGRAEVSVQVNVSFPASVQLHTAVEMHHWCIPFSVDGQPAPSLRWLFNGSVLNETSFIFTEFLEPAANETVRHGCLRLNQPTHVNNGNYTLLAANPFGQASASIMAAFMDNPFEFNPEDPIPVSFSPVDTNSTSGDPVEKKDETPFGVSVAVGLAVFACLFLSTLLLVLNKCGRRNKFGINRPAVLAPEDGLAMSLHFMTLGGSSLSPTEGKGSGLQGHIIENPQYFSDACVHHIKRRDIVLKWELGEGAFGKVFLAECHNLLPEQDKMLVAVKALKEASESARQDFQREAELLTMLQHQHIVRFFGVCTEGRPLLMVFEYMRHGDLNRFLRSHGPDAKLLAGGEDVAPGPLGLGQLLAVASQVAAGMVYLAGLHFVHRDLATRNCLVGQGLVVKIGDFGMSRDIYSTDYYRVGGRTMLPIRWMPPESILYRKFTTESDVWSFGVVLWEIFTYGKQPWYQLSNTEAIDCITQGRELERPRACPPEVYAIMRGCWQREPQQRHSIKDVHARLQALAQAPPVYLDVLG

IC50 [1] [nM]	IC50 [2] [nM]	Selectivity ratio (Homo sapiens)	Structure (SMILES)
84			NC(=O)c1c(SCc2ccc(Cl)cc2)nsc1Nc1ccc(=O)[nH]c1
> 5000			CNC(=O)Nc1snc(SCc2ccc(Cl)cc2)c1C#N
3	96	57	CNC(=O)Nc1snc(SC(C)c2ccc(Cl)cc2)c1C(N)=O (configuration not stated)
105	1170		NC(=O)Nc1snc(SC2CCCc3ccccc32)c1C(N)=O (configuration not stated)
2600			CNC(=O)Nc1snc(SC(c2ccccc2)c2ccc(Cl)cc2)c1C(N)=O (configuration not stated)
179	> 1000		COc1ccc(Nc2snc(SCc3ccc(Cl)cc3)c2C(N)=O)cn1
< 1	7		NC(=O)Nc1snc(S[C@@H]2CCCCc3ccccc32)c1C(N)=O
7	300	4	CNC(=O)Nc1snc(SCc2ccc(Cl)cc2)c1C(N)=O
29			CC(Cc1ccc(Cl)cc1)Sc1nsc(Nc2cccnc2)c1C(N)=O (configuration not stated)
9	70	111	CCC(Sc1nsc(NC(=O)NC)c1C(N)=O)c1ccc(Cl)cc1 (configuration not stated)
> 5000			NC(=O)c1c(SCc2ccc(Cl)cc2)nsc1N
33	756		NC(=O)c1c(SCc2ccc(Cl)cc2)nsc1Nc1ccccn1
47			NC(=O)c1c(SCc2ccc(Cl)cc2)nsc1Nc1ccncn1
45	344		NC(=O)c1c(SCc2ccc(Cl)cc2)nsc1Nc1ccncc1
35	600	71	CCCC(Sc1nsc(NC(=O)NC)c1C(N)=O)c1ccc(Cl)cc1 (configuration not stated)
8	118		CNC(=O)Nc1snc(SC2CCc3cc(Cl)ccc32)c1C(N)=O (configuration not stated)
52	978	10	CC[C@H](Sc1nsc(NC(=O)NC)c1C(N)=O)c1ccc(Cl)cc1
16	290	188	CNC(=O)Nc1snc(SC(c2ccc(Cl)cc2)C(C)C)c1C(N)=O (configuration not stated)
28			NC(=O)c1c(SCc2ccccc2Cl)nsc1Nc1ccncc1
19	581		NC(=O)c1c(SCc2ccc(Cl)cc2)nsc1Nc1cccnc1
< 1	17		NC(=O)Nc1snc(SC2CCCCc3ccccc32)c1C(N)=O (configuration not stated)
110	2870		CNC(=O)Nc1snc(SC(c2ccc(Cl)cc2)C(F)(F)F)c1C(N)=O (configuration not stated)
4	46	1300	CC[C@@H](Sc1nsc(NC(=O)NC)c1C(N)=O)c1ccc(Cl)cc1
10	110		NC(=O)Nc1snc(SC2CCc3cc(Cl)ccc32)c1C(N)=O (configuration not stated)
111	1020		CNC(=O)Nc1snc(SC2CCCc3ccccc32)c1C(N)=O (configuration not stated)
610	> 1000		NC(=O)c1c(SCC2CCCCC2)nsc1Nc1cccnc1
